Assay results as given in ChEMBL document CHEMBL2321820, “Discovery of HSD-621 as a Potential Agent for the Treatment of Type 2 Diabetes” (ACS Med Chem Lett, 2013).

Key:
[1] = AUC in C57B6 mouse at 10 mg/kg, po; assay type: ADME, organism-based; design: dose 10 mg/kg, route oral; conditions: plasma
Summary of the method: (§1)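 Male C57B6 mice. IV dose of 2 mg/kg in 50% DMSO/50% PEG200. Oral dose of 10 mg/kg in 2% Tween/0.5% methyl cellulose in water. Values are PK parameters from the iv and po arms.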

Canis familiaris = test: Toxicity in dog at 100 to 1000 mg/kg; assay type: organism-based, Canis lupus familiaris; design: dose 100-1000 mg/kg; conditions: in vivo
Summary of the method: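 Dogs were dosed at 100, 300 and 1000 mg/kg in a 14-day safety assessment and metabolism study.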

[2] = Half life in C57B6 mouse at 2 mg/kg, iv; assay type: ADME, organism-based; design: dose 2 mg/kg, route intravenous; conditions: in vivo; summary of the method: as §1
[3] = Oral bioavailability in C57B6 mouse at 10 mg/kg; assay type: ADME, organism-based; conditions: in vivo; summary of the method: as §1
Mus musculus [4] = species on record: Mus musculus; test: Antidiabetic activity in C57B6 DIO mouse assessed as reduction in fasting glucose level at 0.3 mg/g of food after 31 days by HPLC analysis relative to untreated control; assay type: functional; design: scale not given: the % may be the effect or the level left
Summary of the method: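 Male C57B6 mice, 5.5–7 months old, kept on a 35.5% fat diet for 4 months. Compound was mixed into food at 0.3 mg drug/g food for 31 days. Controls received diet 12492. Glucose and insulin were measured fed and fasting.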

[5] = biological target: T1, 11-beta-hydroxysteroid dehydrogenase type 2 (Homo sapiens, UniProt P80365); test: Inhibition of human 11beta-HSD2 expressed in CHO cells using […] as substrate incubated for 30 mins prior to substrate addition measured after 120 mins by scintillation counting analysis; assay type: cell-based
T1 sequence (P80365 whole entry): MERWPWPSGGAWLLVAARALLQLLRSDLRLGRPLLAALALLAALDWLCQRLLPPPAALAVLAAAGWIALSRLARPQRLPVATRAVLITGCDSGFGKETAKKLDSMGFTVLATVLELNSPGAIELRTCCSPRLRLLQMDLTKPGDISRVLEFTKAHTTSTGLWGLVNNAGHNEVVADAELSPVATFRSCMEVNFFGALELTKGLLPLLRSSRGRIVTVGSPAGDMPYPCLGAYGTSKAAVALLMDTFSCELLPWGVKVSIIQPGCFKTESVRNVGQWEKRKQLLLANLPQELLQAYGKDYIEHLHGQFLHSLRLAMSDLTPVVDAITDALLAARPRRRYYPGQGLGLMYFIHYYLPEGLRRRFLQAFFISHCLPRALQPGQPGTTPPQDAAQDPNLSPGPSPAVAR

Mus musculus [6] = species on record: Mus musculus; test: Toxicity in C57B6 DIO mouse assessed as elevation of aspartate aminotransferase at 0.3 mg/g of food after 31 days; assay type: organism-based; conditions: in vivo, po, 744 h
[7] = Half life in Sprague-Dawley rat at 10 mg/kg, po; assay type: ADME, organism-based; design: dose 10 mg/kg, route oral; conditions: in vivo
Summary of the method: (§2)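 SD rats received 2 mg/kg iv in 50% DMSO/50% PEG200, or 10 mg/kg po in 2% Tween/0.5% methyl cellulose in water. PK parameters come from each route.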

Mus musculus [8] = test: Ex vivo inhibition of 11beta-HSD1 in C57B16 mouse epididymal fat assessed as conversion of [3H]-cortisone to [3H]-cortisol at 10 mg/kg, po after 5 hrs by HPLC analysis relative to vehicle-treated control; assay type: functional
Summary of the method: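 Mice were dosed orally at 10 mg/kg. Epididymal fat was collected 5 h after dosing for the ex vivo readout.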

[9] = Cmax in Beagle dog at 5 mg/kg, po; conditions: in vivo
[10] = Volume of distribution at steady state in Beagle dog at 2 mg/kg, iv; assay type: ADME, organism-based, Canis lupus familiaris; design: dose 2 mg/kg, route intravenous; conditions: in vivo, read-out: Vdss
Summary of the method: (§3)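 Male dogs were given 2 mg/kg intravenously in 50% DMSO/50% PEG200.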

[11] = Clearance in C57B6 mouse at 2 mg/kg, iv; assay type: ADME, organism-based; design: dose 2 mg/kg, route intravenous; conditions: in vivo; summary of the method: as §1
[12] = Oral bioavailability in Sprague-Dawley rat at 10 mg/kg; assay type: ADME, organism-based; conditions: in vivo; summary of the method: as §2
[13] = biological target: Voltage-gated inwardly rectifying potassium channel KCNH2 (Homo sapiens, UniProt Q12809); test: Activity at human ERG at 33 uM
Sequence of Voltage-gated inwardly rectifying potassium channel KCNH2 (Q12809 whole entry): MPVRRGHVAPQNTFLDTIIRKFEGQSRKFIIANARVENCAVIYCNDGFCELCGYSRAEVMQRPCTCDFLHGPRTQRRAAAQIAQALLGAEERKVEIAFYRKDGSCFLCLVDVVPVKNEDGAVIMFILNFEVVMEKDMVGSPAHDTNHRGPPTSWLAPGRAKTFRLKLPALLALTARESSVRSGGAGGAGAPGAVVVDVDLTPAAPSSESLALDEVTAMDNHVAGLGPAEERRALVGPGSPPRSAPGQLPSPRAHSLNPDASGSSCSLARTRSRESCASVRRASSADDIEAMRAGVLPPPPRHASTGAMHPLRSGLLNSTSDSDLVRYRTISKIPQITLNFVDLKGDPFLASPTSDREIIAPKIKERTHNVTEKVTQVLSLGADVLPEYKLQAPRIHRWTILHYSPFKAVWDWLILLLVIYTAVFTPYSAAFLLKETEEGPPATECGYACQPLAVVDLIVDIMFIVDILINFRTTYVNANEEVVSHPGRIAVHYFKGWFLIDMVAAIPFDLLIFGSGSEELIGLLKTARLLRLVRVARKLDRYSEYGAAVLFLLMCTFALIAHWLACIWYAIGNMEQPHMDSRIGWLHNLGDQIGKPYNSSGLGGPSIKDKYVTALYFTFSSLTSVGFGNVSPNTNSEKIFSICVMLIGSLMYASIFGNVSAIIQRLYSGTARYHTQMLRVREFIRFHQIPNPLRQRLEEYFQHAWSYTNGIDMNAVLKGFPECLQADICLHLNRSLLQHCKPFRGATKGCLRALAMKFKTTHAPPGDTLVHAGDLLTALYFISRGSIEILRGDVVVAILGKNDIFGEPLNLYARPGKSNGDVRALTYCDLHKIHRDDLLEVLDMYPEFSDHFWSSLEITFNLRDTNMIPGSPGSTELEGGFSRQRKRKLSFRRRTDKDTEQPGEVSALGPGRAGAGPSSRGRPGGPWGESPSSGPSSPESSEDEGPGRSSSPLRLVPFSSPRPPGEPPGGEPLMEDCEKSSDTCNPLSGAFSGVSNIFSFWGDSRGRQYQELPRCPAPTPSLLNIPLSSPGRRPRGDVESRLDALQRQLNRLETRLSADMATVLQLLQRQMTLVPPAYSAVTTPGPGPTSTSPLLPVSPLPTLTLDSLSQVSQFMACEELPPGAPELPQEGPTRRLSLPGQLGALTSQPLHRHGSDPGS

Mus musculus [14] = species on record: Mus musculus; test: Toxicity in C57B6 DIO mouse assessed as body weight change at 0.3 mg/g of food after 31 days relative to untreated control; assay type: organism-based; conditions: in vivo, po, 744 h
[15] = Cmax in C57B6 mouse at 10 mg/kg, po; assay type: ADME, organism-based; design: dose 10 mg/kg, route oral; conditions: in vivo; summary of the method: as §1
[16] = Tmax in C57B6 mouse at 10 mg/kg, po; assay type: ADME, organism-based; design: dose 10 mg/kg, route oral; conditions: in vivo; summary of the method: as §1
[17] = Half life in rat liver microsomes; assay type: ADME, Microsome
[18] = Tmax in Sprague-Dawley rat at 10 mg/kg, po; assay type: ADME, organism-based; design: dose 10 mg/kg, route oral; conditions: in vivo; summary of the method: as §2
[19] = Cmax in Sprague-Dawley rat at 10 mg/kg, po; assay type: ADME, organism-based; design: dose 10 mg/kg, route oral; conditions: in vivo; summary of the method: as §2
[20] = AUC in Beagle dog at 5 mg/kg, po; conditions: plasma
[21] = Half life in C57B6 mouse at 10 mg/kg, po; assay type: ADME, organism-based; design: dose 10 mg/kg, route oral; conditions: in vivo; summary of the method: as §1
[22] = AUC in Sprague-Dawley rat at 10 mg/kg, po; assay type: ADME, organism-based; design: dose 10 mg/kg, route oral; conditions: plasma; summary of the method: as §2
[23] = Half life in Sprague-Dawley rat at 2 mg/kg, iv; assay type: ADME, organism-based; design: dose 2 mg/kg, route intravenous; conditions: in vivo; summary of the method: as §2
[24] = Half life in human liver microsomes; assay type: ADME, Microsome
Salmonella typhimurium = test: Genotoxicity in Salmonella typhimurium by Ames test; assay type: toxicity, organism-based; conditions: salmonella enterica subsp. enterica serovar typhimurium
[25] = Clearance in Beagle dog at 2 mg/kg, iv; assay type: ADME, organism-based, Canis lupus familiaris; design: dose 2 mg/kg, route intravenous; conditions: in vivo; summary of the method: as §3
[26] = biological target: T2, Peroxisome proliferator-activated receptor gamma (Homo sapiens, UniProt P37231); test: Inhibition of PPARgamma (unknown origin)
T2 sequence (P37231 whole entry): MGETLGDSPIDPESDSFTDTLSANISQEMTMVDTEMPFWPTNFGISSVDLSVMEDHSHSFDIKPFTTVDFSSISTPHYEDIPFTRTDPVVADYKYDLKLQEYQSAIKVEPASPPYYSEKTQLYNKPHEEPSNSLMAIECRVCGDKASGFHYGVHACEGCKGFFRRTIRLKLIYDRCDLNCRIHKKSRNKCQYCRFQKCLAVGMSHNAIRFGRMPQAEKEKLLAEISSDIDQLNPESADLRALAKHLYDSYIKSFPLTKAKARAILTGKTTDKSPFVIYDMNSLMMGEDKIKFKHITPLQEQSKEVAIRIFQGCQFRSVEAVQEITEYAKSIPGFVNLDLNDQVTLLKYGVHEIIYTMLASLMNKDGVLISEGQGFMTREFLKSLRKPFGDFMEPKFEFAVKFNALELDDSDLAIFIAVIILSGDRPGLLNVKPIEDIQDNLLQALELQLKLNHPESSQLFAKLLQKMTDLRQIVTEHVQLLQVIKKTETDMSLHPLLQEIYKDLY

[27] = biological target: 11-beta-hydroxysteroid dehydrogenase 1 (Mus musculus, UniProt P50172); test: Inhibition of mouse 11beta-HSD1 expressed in CHO cells […] incubated for 30 mins prior to substrate addition measured after 120 mins by chemiluminescence assay; assay type: cell-based
Sequence of 11-beta-hydroxysteroid dehydrogenase 1 (P50172 whole entry): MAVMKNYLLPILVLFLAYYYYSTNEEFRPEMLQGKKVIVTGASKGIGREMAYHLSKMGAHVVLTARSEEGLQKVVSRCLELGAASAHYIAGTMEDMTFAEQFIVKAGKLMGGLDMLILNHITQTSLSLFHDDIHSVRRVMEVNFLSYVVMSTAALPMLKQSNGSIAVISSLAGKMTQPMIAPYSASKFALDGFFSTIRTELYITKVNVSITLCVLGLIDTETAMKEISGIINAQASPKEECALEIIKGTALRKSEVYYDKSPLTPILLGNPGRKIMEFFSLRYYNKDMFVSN
Summary of the method: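 Cell-based assay run in duplicate. Compounds were tested as 11-point 2-fold dilutions, and IC50 was derived. Lower assay threshold was 10 nM.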

[28] = AUC in Sprague-Dawley rat at 2 mg/kg, iv; assay type: ADME, organism-based; design: dose 2 mg/kg, route intravenous; conditions: plasma; summary of the method: as §2
[29] = Clearance in Sprague-Dawley rat at 2 mg/kg, iv; assay type: ADME, organism-based; design: dose 2 mg/kg, route intravenous; conditions: in vivo; summary of the method: as §2

C[C@@H]1CN(c2ccc(F)cc2C(F)(F)F)CCN1S(=O)(=O)c1ccc([C@@](O)(C(N)=O)C(F)(F)F)s1
AUC [1]: 11700 ng·h/mL
Activity (Canis familiaris): Non-toxic
half-life [2]: 6.1 h
bioavailability [3]: 67%
Activity (Mus musculus [4]): 15%
IC50 [5]: > 100 µM
Activity (Mus musculus [6]): Non-toxic
half-life [7]: 3.3 h
inhibition in vivo at 10 mg/kg (Mus musculus [8]): 75%
Cmax [9]: 1440 ng/mL
Vd [10]: 1.8 L/kg
clearance [11]: 9 mL/min/kg
bioavailability [12]: 61%
Activity [13]: Not Active
Activity (Mus musculus [14]): Non-toxic
Cmax [15]: 987 ng/mL
Tmax [16]: 2 h
half-life [17]: > 0.5 h
Tmax [18]: 1.8 h
Cmax [19]: 656 ng/mL
AUC [20]: 43500 ng·h/mL
half-life [21]: 4.8 h
AUC [22]: 6540 ng·h/mL
half-life [23]: 8.6 h
half-life [24]: > 0.5 h
Activity (Salmonella typhimurium): Non-toxic
clearance [25]: 1 mL/min/kg
IC50 [26]: > 100 µM
IC50 [27]: 0.01 µM
AUC [28]: 4310 ng·h/mL
clearance [29]: 8 mL/min/kg
